Variants at the floor of the assay were thinned out.
B1: tRNA (parent)
chain: GUUCCGUUGGCGUAAUGGUAACGCGUCUCCCUCCUAAGGAGAAGACUGCGGGUUCGAGUCCCGUACGGAACG

Variants of: B1
Assay: yeast fitness relative to wild type (ratio to wild type); higher = fitter; tRNA-Arg(CCU), competitive growth, 37 C, YPD
Method in brief: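 Changes in genotype frequencies gave Darwinian fitness relative to wild type. Frequencies were read by 100-nucleotide paired-end sequencing of gene amplicons before and after pooled Saccharomyces cerevisiae strains, carrying tRNA-Arg(CCU) gene variants at the native locus, were competed in YPD at 37°C for 24 hours in six replicates. A genotype was kept only with ≥ 100 starting reads, and estimates < 0.5 were set to 0.5.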

| Variant | yeast fitness |
| --- | --- |
| GUACCGUUGGCGUAAUGGUAACGCGUCUCCCUCCUACGGAGAAGACUGCGGGUUCGAGUCACGUACGGAACG | ≤ 0.5 |
| GGUCCGUUGGCGUAAUGGUAACGCGUCACCCUCCUAAGGAGAAGACUGCGGGUUCGAGUCCCGUACGGAACG | 0.645 |
| GGUCCGUUGGCGUAAUGGUAACGCGUCCCCCUCCUAAGGAGAAGACUGCGGGUUCGAGUCCCGUACGGAACG | 0.825 |
| GUACCGUUGGCGUAAUGGUAACGCGUCUCCCUCCUAAGGCGAAGACUGCGGGUUCGAGUUCGGUACGGAACG | ≤ 0.5 |
| GUACCGUUGGCGUAAUGGUAGCGCGUCUCCCUCCUAAGGAGAAGACUGCGGGUUCGAGUCCCGUCCGGAACG | 0.64 |
| GUACCGUUGGCGUAAUGGUAACGCGUCUCCCUCCUUAGGAGAAGACUGCGGGUUAGAGUCCUGUACGGAACG | ≤ 0.5 |
| GUACCGUUGGCGUACUGGUAACGCGUCUCCCUCCUAAGGAGAAGACUGCGGGUUCGAGUCCCGUACGGAACG | 0.659 |
| GUACCGUUGGCGUCAUGGUAACGGGUCUCCCUGCUAAGGAGAAGACUGCGGGUUCGAGUCCCGUACGGAACG | ≤ 0.5 |
| GUACCGUUGGCGUCAUGGUAACGCGUCUCCCUCCUAAGGAGAAGACUGCGGGUUCGAGUCCCGUACGGAACG | 0.567 |
| GUACCGUUGGCGUAAUGGUAACGCGUCUCCCUCCUAAGGCGAAGACAGCGGGUUCGAGUCCCGUACGGAACG | 0.647 |
| GUACCGUUGGCGUAAUGGUAACGCGUCUCCCUCCUUAGGAGAAGACUGCGGGUUCGAGUCCCGUACGGAACG | 0.681 |
| GUACCGUUGGCGUAAUGGUUACGCGUCUCCGUCCUAAGGAGAAGACUGCGGGUUCGAGUCCCGUACGGAACG | 0.535 |
| GGUCCGUUGGCGUAAUGGUAACGCGCCUCCCUCCUAAGGAGAAGACUGCGGGUUCGAGUCCCGUACGGAACG | 0.918 |
| GUACCGUUGGCGUAUUGGUAACCCGUUUCCCUCCUAAGGAGAAGACUGCGGAUUCGAGUCCCGUAUGGAACG | ≤ 0.5 |
| GUACCGUUGGCGUAAUGGUACCGGGUCUCCCUCCUAAGGAGAAGACUGCGGGUUCAAGUCCCGUACGGAACG | ≤ 0.5 |
| GUACCGUUGGCGUCAUGGUAACGCGUCUCCCUCCUACGGAGAAGACAGCGGGUUCGAGUCCCGUACGGAACG | ≤ 0.5 |
| GUACCGUUGGCGUAAUGGUACCGCUUCUCCCUCCUAAGGAGACGACUGCGGGUUCGAGUCAUGUACGGAACG | 0.592 |
| GUACCGUUGGCGUUAUGGUAACGCGUCUCCCUCCUAAGGAGAAGACUGCAGGUUCGAGUCCCGUACGGCACG | ≤ 0.5 |
| GUACCGUUGGCGUAAUGGUCGCGCGUCUCCCUCCUAAGGAGAAGACUGCGGGUUCGAGUCCCGUACGGAACG | 0.679 |

| Variant | yeast fitness |
| --- | --- |
| GGUCCGUUGGCGUAAUGGUAACGCGCCUCCCUCCUAAGGAGAAGACUGCGGGUUCAAGUCCCGUACGGAACG | 0.547 |
| GUACCGUUGGCGUGAUGGUAACCCGUCUCCCUCCUAAGGAGAAGACUGCGGGUUCGAGUCCCGUACGGAACG | 0.716 |
| GGUCCGUUGGCGUAAUGGUAACGCGUCUCCCCCCUAAGGGGAAGACUGCGGGUUCGAGUCCCGUACGGAACG | ≤ 0.5 |
| GGUCCGUUGGCGUAAUGGUAACGCGUCGCCCUCCUAAGGAGAAGACUGCGCGUUCGAGUCCCGAAUGGCACG | ≤ 0.5 |
| GUACCGUUGGCGUACUGGUAACGCGUCUCCCUCCAAAGGAGAAGACUGCGGCUUAGAGUCCCGUACGGAACG | ≤ 0.5 |
| GUACCGUUGGCGUUAUGGUCACGCGUCUCCCUCCUAAGGAGAAGACUGCGGGUUCGAGUCCCGUACGGAACG | ≤ 0.5 |
| GGUCCGUUGGCGUAAUGGUAACGCGUCUCCCUCCUAAGGAGAAGACGGCGGGUUCGAGUCCCGUACGGAACG | 0.546 |
| GGUCCGUUGGCGUAAUGGUAACGCGUCUCCCUCCUAAGGAGAAGACUGCGGGUCCGAGUCCCGUACGGAACG | 0.962 |
| GGUCCGUUGGCGUAAUGGUAACGCGUCUCCCUCCUAAGGAGAAGACUGCGGGUGCGAGUCCCGUACGGAACG | ≤ 0.5 |
| GUACCGUUGGCGUAAUGGUAACGCGUCUCCCUCCUAAGGCGAAGACUGCGGGUUCGAGUCCUGUACGGAACG | 0.548 |
| GUACCGUUGGCGUAAUGGUAGCGCGUCUCCCUCCAAAGGUGAAGACUGCGGGUCCGAGUCCCGUACGGAACG | ≤ 0.5 |
| GUACCGUUGGCGUACUCGUAACGCGUCUCCCUCCUAAGGAGAAGACUGCGGGUUCGAGUCCCGUACGGAACG | 0.507 |
| GUACCGUUGGCGUUAUGGUAACGCGUCUCCCUCCUAAGGAGUAGACUGCGGGUUAGAGUCCCGUACGGAACG | ≤ 0.5 |
| GUACCGUUGGCGUAAUGGUUACGCGUCUCCCUCCUAAGGAGCAGACUGCGGGUUGGAGUCCCGUACGGAACG | ≤ 0.5 |
| GUACCGUUGGCGUAAUGGUUACGCGUCUCCCUCCUAAGGAGAAGUCUGCGGGUUCGACUCCCGUACCGAACG | ≤ 0.5 |
| GUACCGUUGGCGUAAUGGUAGCGCGUCUCCCUCCUAAGGAGAAGUCUGCGGGUUCGAGUCCCGUACCGAACG | ≤ 0.5 |
| GUACCGUUGGCGUAAUGGUAGCGCGUCUCCCUCGUAAGGGGAAGACUGCGGGUUCGAGUGCGGUACGGAACG | ≤ 0.5 |
| GUACCGUUGGCGUAAUGGUACCGCGUCUCCCUUCAAAGGAGAAGACUGCGCGUUCGAGUCCCGUACGCAUCG | 0.564 |

From the RNAGym collection of RNA variant scans (doi:10.1126/science.aae0568)
